Experimental data from ChEMBL document CHEMBL1125251, “4'-Hydroxy-3-methoxyflavones with potent antipicornavirus activity” (J Med Chem, 1991).
Values after ≈ are worked out from the molar mass of the structure shown.

How the values were obtained:
[1] = test system: Enterovirus C; assay: The ratio of the poliovirus viral titer of the virus control (reduction factor) to the viral titer in the presence of the maximal non-toxic dose (RF MNTD); assay type: functional
Procedure, shortened: (§1)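 Poliovirus type 1 Brunhilde 1A/S3 in Vero monolayers. Serial 10-fold virus dilutions adsorbed 1 h at 37 °C, then serial 2-fold compound dilutions were added. Incubated at 37 °C and scored for CPE by light microscopy, with a 3-day readout. Titer reduction is control/treated TCD50/mL. ED99 is the minimum concentration inhibiting 99% of virus. Virus, cell and compound controls were included.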

[2] = test system: Enterovirus C; assay: Maximal non-toxic dose (MNTD) that shows antiviral activity.; assay type: functional
Procedure, shortened: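 End-point titration. Poliovirus type 1 Brunhilde was run in Vero cells at 37 °C with a 3-day read. Rhinovirus 15 was run in human skin fibroblasts at 33 °C with a 7-day read. Monolayers got serial 10-fold virus dilutions and adsorbed 1 h at 37 °C, then serial 2-fold compound dilutions (DMSO stock in maintenance medium). CPE was read by light microscopy. RF = control titer (TCD50/mL) / titer at maximal nontoxic dose.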

[3] = test system: Enterovirus C; assay: Minimal dose which produces titer reduction at 10 ug/mL (mD RF10e3); assay type: functional
[4] = Therapeutic Index measured as the ratio of CyD50 (rhino) / ED99 (rhino) values.; details: read-out: Therapeutic index 99
Procedure, shortened: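 TI99 = CyD50/ED99 for rhinovirus 15. ED99 came from end-point titration in human skin fibroblasts at 33 °C over 7 days. CyD50 came from fibroblast growth: 10⁶ cells were given serial 2-fold compound dilutions in quadruplicate for 6 days at 37 °C, then counted and reseeded, repeated five times. Generation time was calculated per concentration.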

[5] = test system: Human rhinovirus sp.; assay: Minimum drug concentration at which 99% of the rhino virus is inhibited.; assay type: functional
Procedure, shortened: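 End-point titration with rhinovirus type 15 on human skin fibroblast monolayers. Cells were infected with serial 10-fold virus dilutions and allowed 1 h adsorption at 37 °C. Serial 2-fold compound dilutions were then added and plates incubated at 33 °C. CPE was read daily by light microscopy for at least 1 week, titres as TCD50/mL. ED99 = minimum concentration inhibiting 99% of virus.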

[6] = Cytotoxic dose at which 50% growth of normal cells is inhibited; assay type: cell-based; details: chlorocebus sabaeus, Vero cells; read-out: CyD50
Procedure, shortened: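 Cell-growth cytotoxicity in Vero cells or human skin fibroblasts. Serial 2-fold dilutions in M-199 with 6% newborn calf serum were added in quadruplicate to 10⁶ cells and held 6 days at 37 °C. Cells were trypsinized, counted and reseeded with compound, repeated five times. Generation time was calculated per concentration. CyD50 = lowest concentration at least doubling generation time versus untreated cells.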

[7] = test system: Human rhinovirus sp.; assay: Cytotoxic dose at which 50% growth of normal cells is inhibited against rhino virus infection.; assay type: functional
Procedure, shortened: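 Human skin fibroblasts, 10⁶ cells per flask, given serial 2-fold dilutions in quadruplicate in M-199 with 6% newborn calf serum and held 6 days at 37 °C. Cells were trypsinized, counted in a chamber and reseeded with compound over five repeat cycles. CyD50 = lowest concentration at least doubling cell generation time relative to untreated control.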

[8] = Therapeutic Index measured as the ratio of CyD50(polio) / ED99(polio) values; assay type: organism-based; details: enterovirus c; read-out: Therapeutic index 99
Procedure, shortened: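 TI99 = CyD50/ED99 for poliovirus. ED99 came from end-point titration in Vero cells at 37 °C over 3 days. CyD50 came from Vero cell growth: 10⁶ cells were given serial 2-fold compound dilutions in quadruplicate for 6 days at 37 °C, then trypsinized, counted and reseeded, repeated five times. Generation time was calculated per concentration.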

[9] = test system: Enterovirus C; assay: Minimum drug concentration at which 99% of the polio virus is inhibited; assay type: functional; procedure, shortened: as §1

SMILES	Reduction factor [1]	Max non-toxic dose [2] [µg/mL]	Minimal dose [3] [µg/mL]	selectivity ratio [4]	ED99 [5] [µg/mL]	CC50 [6] [µg/mL]	CyD50 [7] [µg/mL]	selectivity ratio [8]	ED99 [9] [µg/mL]
COc1ccc(-c2oc3cc(OC)cc(O)c3c(=O)c2OC)cc1	1	>50	–	–	–	–	–	–	–
COc1c(-c2ccc(OC(C)=O)c(OC(C)=O)c2)oc2cc(OC(C)=O)cc(OC(C)=O)c2c1=O	1000000	>50	2	–	–	–	–	–	–
COc1ccc(-c2oc3ccc(O)cc3c(=O)c2OC)cc1	1	100	–	–	–	–	–	–	–
COc1c(-c2ccc(O)cc2)oc2cc(C)ccc2c1=O	–	25	4	1	25	25 (≈ 88.6 µM)	25	12.5	2
COc1c(-c2ccc(O)cc2)oc2cccc(OC)c2c1=O	–	10	5	10	15	150 (≈ 503 µM)	150	15	10
COc1c(-c2ccc(O)cc2)oc2ccc(C(C)C)cc2c1=O	–	5	–	1	10	10 (≈ 32.2 µM)	10	2	5
COc1cc(O)c2c(=O)c(OC)c(-c3ccc(O)c(O)c3)oc2c1	1000000	10	0.5	–	–	10 (≈ 30.3 µM)	–	33.3	0.3
COc1c(-c2ccc(O)cc2)oc2c(C)cc(Cl)cc2c1=O	1	25	–	–	–	50 (≈ 158 µM)	–	< 1	>50
COc1ccc(-c2oc3cccc(OC)c3c(=O)c2OC)cc1	1	100	–	–	–	–	–	–	–
COc1ccc(-c2oc3cc(O)cc(O)c3c(=O)c2OC)cc1OC	–	50	2.5	–	–	–	–	–	–
COc1ccc(-c2oc3cc(OC)c(OC)cc3c(=O)c2OC)cc1OC	10000	50	50	–	–	–	–	–	–
COc1c(-c2ccc(O)c(O)c2)oc2c(OC)c(O)cc(O)c2c1=O	1000000	20	2	–	–	10 (≈ 28.9 µM)	–	6.6	1.5
COc1c(-c2ccc(Cl)cc2)oc2cc(C)ccc2c1=O	1	25	–	–	–	100 (≈ 333 µM)	–	–	<1000
COc1c(-c2ccc(O)cc2)oc2cc(I)ccc2c1=O	10000	10	10	–	<1000	20 (≈ 50.7 µM)	20	5	4
COc1ccc(-c2oc3c(OC)c(OC)c(OC)c(OC)c3c(=O)c2OC)cc1OC [3,5,6,7,8,3',4'-HEPTAMETHOXYFLAVONE]	100000	50	25	–	–	–	–	–	–
COc1c(-c2ccc(O)cc2)oc2c(OC)cccc2c1=O	1000000	50	2.5	–	–	25 (≈ 83.8 µM)	–	1.25	20
Cc1ccc2c(=O)c(N)c(-c3ccc(O)cc3)oc2c1	–	–	–	–	–	10 (≈ 37.4 µM)	–	–	–
COc1ccc(-c2oc3c(OC)c(OC)c(OC)c(O)c3c(=O)c2OC)cc1OC	10000	50	50	–	–	–	–	–	–
COc1c(-c2ccc(O)cc2)oc2ccc(C)cc2c1=O	–	12	–	–	<1000	75 (≈ 266 µM)	75	15	5
COc1ccc(-c2oc3c(OC)c(OC)cc(O)c3c(=O)c2OC)cc1	–	7.5	–	–	–	–	–	–	–

SMILES	Reduction factor [1]	Max non-toxic dose [2] [µg/mL]	Minimal dose [3] [µg/mL]	selectivity ratio [4]	ED99 [5] [µg/mL]	CC50 [6] [µg/mL]	CyD50 [7] [µg/mL]	selectivity ratio [8]	ED99 [9] [µg/mL]
COc1c(O)cc2oc(-c3ccc(O)cc3)c(OC)c(=O)c2c1O [3,6-DIMETHOXY KAEMPFEROL]	100000	20	1	–	–	25 (≈ 75.7 µM)	–	50	0.5
Cc1ccc2c(=O)c(C)c(-c3ccc(O)cc3)oc2c1	–	–	–	–	25	100 (≈ 376 µM)	100	–	–
COc1ccc(-c2oc3cc(O)cc(O)c3c(=O)c2OC)cc1 [ERMANIN]	–	10	5	–	–	50 (≈ 159 µM)	–	10	5
COc1c(-c2ccc(O)cc2)oc2ccc(O)cc2c1=O	–	10	5	1.5	10	3 (≈ 10.6 µM)	15	1.5	2
COc1c(-c2ccc(O)cc2)oc2ccc(Cl)cc2c1=O	–	100	1.5	–	<1000	100 (≈ 330 µM)	100	16.7	6
COc1c(-c2ccc(O)cc2)oc2cc(C(C)C)ccc2c1=O	–	25	–	–	–	–	–	–	–
Cc1ccc2c(=O)c(Cl)c(-c3ccc(O)cc3)oc2c1	–	–	–	–	20	50 (≈ 174 µM)	50	–	–
COc1ccc(-c2oc3cc(C)ccc3c(=O)c2OC)cc1	1	100	–	–	–	–	–	–	–
COc1ccc(-c2oc3ccc(OC)cc3c(=O)c2OC)cc1	–	50	–	–	50	100 (≈ 320 µM)	100	2	–
COc1c(-c2ccc(O)cc2)oc2cc(F)ccc2c1=O	1000	10	–	–	–	25 (≈ 87.3 µM)	–	2.5	10
COc1ccc2oc(-c3ccc(O)cc3)c(OC)c(=O)c2c1	–	50	–	–	–	200 (≈ 670 µM)	–	8	25
COc1cc(O)c2c(=O)c(OC)c(-c3ccc(OC)c(OC)c3)oc2c1 [RETUSIN]	1	>50	–	–	–	–	–	–	–
COc1ccc(-c2oc3c(OC)c(O)cc(O)c3c(=O)c2OC)cc1	1	>10	–	–	–	–	–	–	–
COc1c(-c2ccc(O)cc2)oc2cc(O)cc(O)c2c1=O [ISOKAEMPFERIDE]	1000000	10	0.25	–	–	10 (≈ 33.3 µM)	–	50	0.2
COc1cc(O)c2c(=O)c(OC)c(-c3ccc(O)c(OC)c3)oc2c1 [PACHYPODOL]	1000000	20	0.5	–	–	25 (≈ 72.6 µM)	–	10	2.5
COc1ccc(-c2oc3cc(O)c(OC)c(O)c3c(=O)c2OC)cc1 [SANTIN]	1	100	–	–	–	–	–	–	–
COc1c(-c2ccc(O)cc2)oc2ccccc2c1=O	100000	15	6	–	–	10 (≈ 37.3 µM)	–	1.7	6
COc1c(-c2ccc(O)cc2)oc2cc(Br)ccc2c1=O	10	30	–	–	–	30 (≈ 86.4 µM)	–	< 1	>30
COc1c(-c2ccc(O)c(O)c2)oc2cc(O)cc(O)c2c1=O [3-O-METHYLQUERCETIN]	1000000	20	0.5	–	–	5 (≈ 15.8 µM)	–	16.7	0.3
